Experiments:
huCD4_1–32-YFP L30A = huCD4_1–32-YFP L30A (Homo sapiens, UniProt P01730, L30A); experiment: CADA inhibition of huCD4_1–32-YFP secretion; type: cell-based
Outline: (§1)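 HEK293T cells were grown in DMEM with 10% FBS and 10 mM HEPES, seeded and left to adhere overnight, then transiently transfected with plasmid by Lipofectamine. Test compound was added 6 h after transfection as a 1:5 serial dilution (50 to 0.016 μM) for 48 h. Secreted YFP in the supernatant was captured on GFP-Trap magnetic beads for 1 h, washed with PBS and measured by flow cytometry. IC50 is the concentration that halves the signal relative to the untreated control, taken from a four-parameter fit of at least three replicate experiments. FC is the mutant mean IC50 divided by the WT mean IC50.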

FL huCD4 Q15A = FL huCD4 Q15A (Homo sapiens, UniProt P01730, Q15A); experiment: CADA down-modulation of cellular huCD4; type: cell-based
Outline: (§2)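 HEK293T cells, seeded overnight in DMEM with 10% serum, 1 mM sodium pyruvate and 0.075% NaHCO₃, were lipofected with full-length human CD4 (WT or mutant). Test compound in DMSO was added 6 h post-transfection as 1:5 serial dilutions (50–0.016 μM) for 48 h. Surface CD4 was stained with FITC/APC anti-CD4 (SK3) and read by flow cytometry. IC50 is 50% of the untreated signal, from four-parameter fits of ≥3 replicate experiments. FC is mutant/WT mean IC50.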

huCD4_1–32-YFP L11A = huCD4_1–32-YFP L11A (Homo sapiens, UniProt P01730, L11A); experiment: CADA inhibition of huCD4_1–32-YFP secretion; type: cell-based
Outline: as §1

FL huCD4 A17V = FL huCD4 A17V (Homo sapiens, UniProt P01730, A17V); experiment: CADA down-modulation of cellular huCD4; type: cell-based
Outline: as §2

[1] = target: truncated huCD4 D1D2 K27A (Homo sapiens, UniProt P01730, K27A); experiment: Cell-free in vitro translation and translocation; type: biochemical; details: 15 μM CADA
Outline: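 Proteinase K protection 30 min on ice, quenched with PMSF. Pellets washed in low-salt buffer (HEPES pH 7.6), then SDS-PAGE and phosphor imaging. Translocation normalised to untreated WT. Two to five independent experiments; Welch's t test.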

huCD4_1–32-YFP G4A = huCD4_1–32-YFP G4A (Homo sapiens, UniProt P01730, G4A); experiment: CADA inhibition of huCD4_1–32-YFP secretion; type: cell-based
Outline: as §1

FL huCD4 Q15A;P20A = FL huCD4 Q15A;P20A (Homo sapiens, UniProt P01730, P20A/Q15A); experiment: CADA down-modulation of cellular huCD4; type: cell-based; details: HEK293T, 48h
Outline: as §2

FL huCD4 L16A = FL huCD4 L16A (Homo sapiens, UniProt P01730, L16A); experiment: CADA down-modulation of cellular huCD4; type: cell-based
Outline: as §2

huCD4_1–32-YFP L14A = huCD4_1–32-YFP L14A (Homo sapiens, UniProt P01730, L14A); experiment: CADA inhibition of huCD4_1–32-YFP secretion; type: cell-based
Outline: as §1

FL huCD4 G25A = FL huCD4 G25A (Homo sapiens, UniProt P01730, G25A); experiment: CADA down-modulation of cellular huCD4; type: cell-based
Outline: as §2

truncated huCD4 D1D2 WT = truncated huCD4 D1D2 WT (Homo sapiens, UniProt P01730); experiment: Cell-free in vitro translation and translocation; type: biochemical
Outline: (§3)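 Truncated huCD4 D1D2 (lacking glycosylation sites and membrane anchor) was made by PCR and transcribed with T7. Proteinase K protection ran 30 min on ice and was quenched with PMSF. Products were separated by SDS-PAGE and imaged by phosphor imaging. The SP-cleaved band was normalised to the matching control. Data are from 2–5 independent experiments, compared with WT by Welch t test.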

FL huCD4 V29A = FL huCD4 V29A (Homo sapiens, UniProt P01730, V29A); experiment: CADA down-modulation of cellular huCD4; type: cell-based
Outline: as §2

[2] = target: truncated huCD4 D1D2 L18A (Homo sapiens, UniProt P01730, L18A); experiment: Cell-free in vitro translation and translocation; type: biochemical; details: 15 μM CADA
Outline: as §3

FL huCD4 L19A = FL huCD4 L19A (Homo sapiens, UniProt P01730, L19A); experiment: CADA down-modulation of cellular huCD4; type: cell-based
Outline: as §2

[3] = target: truncated huCD4 D1D2 L16A (Homo sapiens, UniProt P01730, L16A); experiment: Cell-free in vitro translation and translocation; type: biochemical; details: 15 μM CADA
Outline: as §3

FL huCD4 L14A = FL huCD4 L14A (Homo sapiens, UniProt P01730, L14A); experiment: CADA down-modulation of cellular huCD4; type: cell-based
Outline: as §2

huCD4_1–32-YFP R3A = huCD4_1–32-YFP R3A (Homo sapiens, UniProt P01730, R3A); experiment: CADA inhibition of huCD4_1–32-YFP secretion; type: cell-based
Outline: as §1

FL huCD4 L30A = FL huCD4 L30A (Homo sapiens, UniProt P01730, L30A); experiment: CADA down-modulation of cellular huCD4; type: cell-based
Outline: as §2

huCD4_1–32-YFP H9A = huCD4_1–32-YFP H9A (Homo sapiens, UniProt P01730, H9A); experiment: CADA inhibition of huCD4_1–32-YFP secretion; type: cell-based
Outline: as §1

FL huCD4 Q24A = FL huCD4 Q24A (Homo sapiens, UniProt P01730, Q24A); experiment: CADA down-modulation of cellular huCD4; type: cell-based
Outline: as §2

FL huCD4 F7A = FL huCD4 F7A (Homo sapiens, UniProt P01730, F7A); experiment: CADA down-modulation of cellular huCD4; type: cell-based
Outline: as §2

FL huCD4 WT = FL huCD4 WT (Homo sapiens, UniProt P01730); experiment: CADA down-modulation of cellular huCD4; type: cell-based
Outline: as §2

huCD4_1–32-YFP R8A = huCD4_1–32-YFP R8A (Homo sapiens, UniProt P01730, R8A); experiment: CADA inhibition of huCD4_1–32-YFP secretion; type: cell-based; details: read-out: Secreted YFP IC50 (μM) Mean, HEK293T, CADA 48h
Outline: as §1

FL huCD4 P20G = FL huCD4 P20G (Homo sapiens, UniProt P01730, P20G); experiment: CADA down-modulation of cellular huCD4; type: cell-based; details: HEK293T, 48h
Outline: as §2

[4] = + less, − more sensitive to CADA
[5] = read-out: Secreted YFP IC50 (μM) Mean, HEK293T, CADA 48h
[6] = read-out: Cellular huCD4 IC50 (μM) Mean, HEK293T, CADA 48h

## C=C1CN(S(=O)(=O)c2ccc(C)cc2)CCCN(Cc2ccccc2)CCCN(S(=O)(=O)c2ccc(C)cc2)C1 [CADA, Cyclotriazadisulfonamide]
huCD4_1–32-YFP L30A; [4]
  Secreted YFP FC (fold change of mean IC50 relative to WT): −1.2
huCD4_1–32-YFP L30A; [5]
  IC50: 1.08 µM
FL huCD4 Q15A; [4]
  Cellular huCD4 FC (fold change of mean IC50 relative to WT): >+93
FL huCD4 Q15A; [6]
  IC50: > 50 µM
huCD4_1–32-YFP L11A; [4]
  Secreted YFP FC (fold change of mean IC50 relative to WT): −3.3
huCD4_1–32-YFP L11A; [5]
  IC50: 0.38 µM
FL huCD4 A17V; [4]
  Cellular huCD4 FC (fold change of mean IC50 relative to WT): +2.5
FL huCD4 A17V; [6]
  IC50: 1.33 µM
[1]
  sensitivity of translocation towards CADA compared to WT: significantly reduced sensitivity to CADA
huCD4_1–32-YFP G4A; [4]
  Secreted YFP FC (fold change of mean IC50 relative to WT): −1.4
huCD4_1–32-YFP G4A; [5]
  IC50: 0.91 µM
FL huCD4 Q15A;P20A
  sensitivity to CADA: no longer responded to CADA
FL huCD4 L16A; [4]
  Cellular huCD4 FC (fold change of mean IC50 relative to WT): −4.9
FL huCD4 L16A; [6]
  IC50: 0.11 µM
huCD4_1–32-YFP L14A; [4]
  Secreted YFP FC (fold change of mean IC50 relative to WT): −1.1
huCD4_1–32-YFP L14A; [5]
  IC50: 1.12 µM
FL huCD4 G25A; [4]
  Cellular huCD4 FC (fold change of mean IC50 relative to WT): +1.1
FL huCD4 G25A; [6]
  IC50: 0.61 µM
Truncated huCD4 D1D2 WT; 15 μM CADA vs DMSO, rabbit reticulocyte lysate, ovine microsomes
  inhibition of translocation by CADA: 75%
Truncated huCD4 D1D2 WT; increasing doses of CADA
  effect of CADA on co-translational translocation: dose-dependently prevented by CADA
FL huCD4 V29A; [4]
  Cellular huCD4 FC (fold change of mean IC50 relative to WT): +1.2
FL huCD4 V29A; [6]
  IC50: 0.63 µM
[2]
  sensitivity of translocation towards CADA compared to WT: higher sensitivity towards CADA
FL huCD4 L19A; [4]
  Cellular huCD4 FC (fold change of mean IC50 relative to WT): +1.9
FL huCD4 L19A; [6]
  IC50: 1.04 µM
[3]
  sensitivity of translocation towards CADA compared to WT: higher sensitivity towards CADA
FL huCD4 L14A; [4]
  Cellular huCD4 FC (fold change of mean IC50 relative to WT): −1.2
FL huCD4 L14A; [6]
  IC50: 0.46 µM
huCD4_1–32-YFP R3A; [4]
  Secreted YFP FC (fold change of mean IC50 relative to WT): +1.6
huCD4_1–32-YFP R3A; [5]
  IC50: 1.99 µM
FL huCD4 L30A; [4]
  Cellular huCD4 FC (fold change of mean IC50 relative to WT): +1.6
FL huCD4 L30A; [6]
  IC50: 0.84 µM
huCD4_1–32-YFP H9A; [4]
  Secreted YFP FC (fold change of mean IC50 relative to WT): +1.7
huCD4_1–32-YFP H9A; [5]
  IC50: 2.13 µM
FL huCD4 Q24A; [4]
  Cellular huCD4 FC (fold change of mean IC50 relative to WT): +2.3
FL huCD4 Q24A; [6]
  IC50: 1.22 µM
FL huCD4 F7A; [4]
  Cellular huCD4 FC (fold change of mean IC50 relative to WT): −4.2
FL huCD4 F7A; [6]
  IC50: 0.13 µM
FL huCD4 WT; [4]
  Cellular huCD4 FC (fold change of mean IC50 relative to WT): 1.00
FL huCD4 WT; [6]
  IC50: 0.54 µM
huCD4_1–32-YFP R8A
  IC50: > 50 µM
FL huCD4 P20G
  sensitivity to CADA: fully restored CADA sensitivity

From paper PMC6980386 (Traffic (Copenhagen, Denmark), 2019)
